Assay results as given in ChEMBL document CHEMBL4765233, “From Lead to Drug Candidate: Optimization of 3-(Phenylethynyl)-1H-pyrazolo[3,4-d]pyrimidin-4-amine Derivatives as Agents for the Treatment of Triple Negative Breast Cancer” (J Med Chem, 2016).
Active and inactive are the calls of the source. The calls are words filed in the database; no cut-off is given here.

Experiments:
MDA-MB-231 [1] = assay: Antiproliferative activity against human MDA-MB-231 cells assessed as reduction in cell viability incubated for 72 hrs by MTT assay; type: functional, cell-based; details: MDA-MB-231, 72 h
Procedure, shortened: (§1)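 MTT viability assay. ATCC cell lines were grown in designated medium with 10% FBS at 37 °C, 5% CO2. Cells seeded at 1500−30000 per well and incubated 24 h, then exposed to compound (0−10 μg/mL) for 72 h. MTT added for 2−4 h. Formazan dissolved in DMSO (adherent) or acidified SDS overnight (suspension), absorbance read at 570 nm. Triplicates; IC50 calculated.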

[2] = Toxicity in SCID mouse xenografted with MDA-MB-231 cells assessed as change in body weight at 40 mg/kg, po qd for 15 days and measured every 3 days; type: organism-based; details: in vivo, 360 h, dose 40 mg/kg/day, time 15 day
MDA-MB-435 [3] = assay: Antiproliferative activity against human MDA-MB-435 cells assessed as reduction in cell viability incubated for 72 hrs by MTT assay; type: functional, cell-based; details: MDA-MB-435, 72 h; procedure, shortened: as §1
[4] = target: Voltage-gated inwardly rectifying potassium channel KCNH2 (Homo sapiens, UniProt Q12809); assay: Inhibition of human ERG expressed in CHO cells at -80 mV holding potential by automated Qpatch electrophysiological assay
Voltage-gated inwardly rectifying potassium channel KCNH2, sequence (Q12809 whole entry): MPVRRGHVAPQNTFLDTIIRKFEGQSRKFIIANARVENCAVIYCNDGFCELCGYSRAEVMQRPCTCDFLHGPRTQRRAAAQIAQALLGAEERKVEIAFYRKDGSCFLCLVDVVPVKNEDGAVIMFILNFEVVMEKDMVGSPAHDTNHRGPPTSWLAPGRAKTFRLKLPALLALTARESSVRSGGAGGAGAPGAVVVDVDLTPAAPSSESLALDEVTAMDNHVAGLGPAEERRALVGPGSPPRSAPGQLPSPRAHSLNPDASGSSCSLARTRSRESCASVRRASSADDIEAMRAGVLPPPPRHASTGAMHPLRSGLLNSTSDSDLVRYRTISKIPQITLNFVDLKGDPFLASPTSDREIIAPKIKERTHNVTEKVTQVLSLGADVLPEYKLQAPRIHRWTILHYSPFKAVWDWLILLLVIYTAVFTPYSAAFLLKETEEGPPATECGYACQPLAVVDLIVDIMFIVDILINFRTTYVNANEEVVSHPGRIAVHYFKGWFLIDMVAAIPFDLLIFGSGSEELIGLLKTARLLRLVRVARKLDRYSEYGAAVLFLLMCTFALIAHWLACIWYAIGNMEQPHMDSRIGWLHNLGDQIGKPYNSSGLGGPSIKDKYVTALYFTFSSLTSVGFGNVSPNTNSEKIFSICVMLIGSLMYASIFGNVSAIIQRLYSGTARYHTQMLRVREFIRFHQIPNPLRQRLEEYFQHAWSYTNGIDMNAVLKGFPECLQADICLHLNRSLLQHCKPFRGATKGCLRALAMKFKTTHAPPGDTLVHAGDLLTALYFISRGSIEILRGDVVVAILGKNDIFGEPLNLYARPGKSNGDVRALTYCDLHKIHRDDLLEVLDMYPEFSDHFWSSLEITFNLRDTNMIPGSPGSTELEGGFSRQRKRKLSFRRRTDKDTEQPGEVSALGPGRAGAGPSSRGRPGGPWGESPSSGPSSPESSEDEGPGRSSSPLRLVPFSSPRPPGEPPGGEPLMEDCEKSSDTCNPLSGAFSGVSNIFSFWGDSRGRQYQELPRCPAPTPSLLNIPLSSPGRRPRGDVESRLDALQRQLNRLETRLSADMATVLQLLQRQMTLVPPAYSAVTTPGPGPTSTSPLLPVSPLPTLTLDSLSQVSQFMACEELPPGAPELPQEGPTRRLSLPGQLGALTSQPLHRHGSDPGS

[5] = Toxicity in SCID mouse xenografted with MDA-MB-231 cells assessed as animal death at 40 mg/kg, po qd for 15 days; type: organism-based; details: in vivo, dose 40 mg/kg/day, time 15 day, read-out: Activity
HepG2 = assay: Antiproliferative activity against human HepG2 cells assessed as reduction in cell viability incubated for 72 hrs by MTT assay; type: ADME, cell-based; details: HepG2, 72 h
MDA-MB-231 [6] = assay: Antitumor activity against human MDA-MB-231 cells xenografted in SCID mouse assessed as tumor growth inhibition at 40 mg/kg, po qd for 15 days and measured every 3 days; type: functional; details: MDA-MB-231, po, 360 h, time 15 day
Procedure, shortened: (§2)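 SCID mice (5−6 weeks) injected subcutaneously with 100 μL of cells at 5 × 10^7/mL. At 150−200 mm3 mice randomized, 6 per group. Oral compounds given in water with 25% PEG400 plus 5% DMSO; paclitaxel given 10 mg/kg/week iv. Tumor volume a×b²/2 and body weight measured every 3 days. Inhibition rate (c−d)/c×100% against vehicle control.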

[7] = Acute toxicity in Sprague-Dawley rat assessed as histopathological changes in kidney at 100 mg/kg, po administered as single dose measured after 24 hrs by H and E staining based light microscope analysis; type: organism-based; details: in vivo
Procedure, shortened: (§3)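 Sprague-Dawley rats received a single oral dose of 100 mg/kg in sterile water with 25% (v/v) PEG400 plus 5% DMSO. Organs were examined by histology and immunohistochemistry for pathological changes. Behaviour and side effects were checked daily.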

[8] = Acute toxicity in Sprague-Dawley rat assessed as histopathological changes in liver at 100 mg/kg, po administered as single dose measured after 24 hrs by H and E staining based light microscope analysis; type: organism-based; details: in vivo; procedure, shortened: as §3
[9] = Acute toxicity in Sprague-Dawley rat assessed as histopathological changes in lungs at 100 mg/kg, po administered as single dose measured after 24 hrs by H and E staining based light microscope analysis; type: organism-based; details: in vivo; procedure, shortened: as §3
[10] = Acute toxicity in Sprague-Dawley rat assessed as histopathological changes in spleen at 100 mg/kg, po administered as single dose measured after 24 hrs by H and E staining based light microscope analysis; type: organism-based; details: in vivo; procedure, shortened: as §3
[11] = Acute toxicity in Sprague-Dawley rat assessed as histopathological changes in heart at 100 mg/kg, po administered as single dose measured after 24 hrs by H and E staining based light microscope analysis; type: organism-based; details: in vivo; procedure, shortened: as §3
MDA-MB-231 [12] = assay: Inhibition of MEK phosphorylation in human MDA-MB-231 cells at 0.03 to 0.3 uM incubated for 20 hrs by Western blot analysis; type: cell-based; details: dose 0.03-0.3 µM
Procedure, shortened: (§4)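 MDA-MB-231 cells treated with a series of concentrations for 20 h at 37 °C. Cells washed with ice-cold saline and lysed in RIPA buffer with protease cocktail. Lysates cleared at 12000 rpm for 10 min at 4 °C and protein quantified by Bradford. Equal protein separated by SDS-PAGE, transferred to PVDF and probed with antibodies.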

MDA-MB-231 [13] = assay: Induction of apoptosis in human MDA-MB-231 cells assessed as live cells at 0.1 uM incubated for 24 hrs by annexin V-FITC and propidium iodide staining based flow cytometry analysis (reference value: 96.95 %); type: functional
MDA-MB-231 [14] = assay: Increase in cleaved caspase-3 level in human MDA-MB-231 cells at 0.03 to 0.3 uM incubated for 20 hrs by Western blot analysis; type: functional, cell-based; details: dose 0.03-0.3 µM
Procedure, shortened: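 MDA-MB-231 cells given a concentration series for 20 h at 37 °C. Cells lysed in RIPA with protease cocktail, cleared at 12000 rpm, 4 °C. Protein quantified by Bradford, equal amounts run on SDS-PAGE, transferred to PVDF and immunoblotted.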

MDA-MB-435 [15] = assay: Antitumor activity against human MDA-MB-435 cells xenografted in SCID mouse assessed as tumor growth inhibition at 40 mg/kg, po QD for 21 days and measured every 3 days; type: functional; details: dose 40.0 mg/kg/day, time 21.0 day; procedure, shortened: as §2
MDA-MB-231 [16] = assay: Inhibition of colony formation in human MDA-MB-231 cells at 0.1 uM treated for 12 days by crystal violet staining based visual analysis; type: functional, cell-based; details: time 12.0 day
Procedure, shortened: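 MDA-MB-231 cells seeded at 5000 per well in six-well plates and treated the next day, with drug-containing medium replaced every 4 days. After 12 days, colonies fixed with methanol and stained with crystal violet, then photographed.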

MDA-MB-231 [17] = assay: Induction of apoptosis in human MDA-MB-231 cells assessed as necrotic cells at 0.1 uM incubated for 24 hrs by annexin V-FITC and propidium iodide staining based flow cytometry analysis (reference value: 0.2 %); type: functional
MDA-MB-231 [18] = assay: Inhibition of Fra1 phosphorylation in human MDA-MB-231 cells at 0.03 to 0.3 uM incubated for 20 hrs by Western blot analysis; type: functional, cell-based; details: dose 0.03-0.3 µM; procedure, shortened: as §4
[19] = Toxicity in SCID mouse xenografted with MDA-MB-231 cells assessed as change in body weight at 40 mg/kg, po qd for 21 days and measured every 3 days; type: organism-based; details: in vivo, 504 h, dose 40 mg/kg/day, time 21 day
Procedure, shortened: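 Exponential-phase cells washed and injected subcutaneously (5 × 10^6 cells in 100 μL) into 5–6-week SCID mice. At 150–200 mm3, mice randomised to groups of 6. Oral dosing daily in water with 25% PEG400 and 5% DMSO; paclitaxel 10 mg/kg weekly by tail vein. Body weight measured every 3 days and side effects checked daily.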

MDA-MB-231 [20] = assay: Antimigratory activity against human MDA-MB-231 cells assessed as inhibition of cell migration at 0.3 uM incubated for 20 hrs by wound healing assay; type: functional, cell-based
Procedure, shortened: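 MDA-MB-231 monolayer grown to confluence, scratched with a sterile pipet tip, rinsed with physiological saline, then given DMEM containing vehicle or compound. Wound imaged after 20 h to assess migration.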

MDA-MB-231 [21] = assay: Antitumor activity against human MDA-MB-231 cells xenografted in SCID mouse assessed as tumor growth inhibition at 40 mg/kg, po qd for 21 days and measured every 3 days; type: functional; details: dose 40.0 mg/kg/day, time 21.0 day; procedure, shortened: as §2
MDA-MB-231 [22] = assay: Induction of apoptosis in human MDA-MB-231 cells assessed as early apoptotic cells at 0.1 uM incubated for 24 hrs by annexin V-FITC and propidium iodide staining based flow cytometry analysis (reference value: 2 %); type: functional
MDA-MB-231 [23] = assay: Induction of apoptosis in human MDA-MB-231 cells assessed as late apoptotic cells at 0.1 uM incubated for 24 hrs by annexin V-FITC and propidium iodide staining based flow cytometry analysis (reference value: 0.85 %); type: functional
MDA-MB-231 [24] = assay: Inhibition of ERK phosphorylation in human MDA-MB-231 cells at 0.03 to 0.3 uM incubated for 20 hrs by Western blot analysis; type: cell-based; details: dose 0.03-0.3 µM; procedure, shortened: as §4
MDA-MB-231 [25] = assay: Inhibition of Fra1 expression in human MDA-MB-231 cells at 0.03 to 0.3 uM incubated for 20 hrs by Western blot analysis; type: functional, cell-based; details: dose 0.03-0.3 µM; procedure, shortened: as §4

| Compound | IC50 (MDA-MB-231 [1]) [nM] | Activity [2] [%] | IC50 (MDA-MB-435 [3]) [nM] | IC50 [4] [nM] | mortality at 360 h [5] [%] | IC50 (HepG2) [nM] | inhibition in vivo at 40 mg/kg/day (MDA-MB-231 [6]) [%] | other results |
| --- | --- | --- | --- | --- | --- | --- | --- | --- |
| Cc1ccc(NC(=O)c2cccc(C(F)(F)F)c2)cc1C#Cc1nn(C[C@@H](C)CO)c2ncnc(N)c12 | 17 | -3.2 | 10 | > 30000 | 0 | 9500 | 78.1 | – |
| CCn1nc(C#Cc2cc(C(=O)Nc3ccc(CN4CCN(C)CC4)c(C(F)(F)F)c3)ccc2C)c2c(N)ncnc21 | – | – | – | – | – | – | – | Activity [7]: Toxic; Activity [8]: Toxic; Activity [9]: Toxic; Activity [10]: Toxic; Activity [11]: Toxic |
| Cc1ccc(NC(=O)c2cccc(C(F)(F)F)c2)cc1C#Cc1nn(C[C@H](C)CO)c2ncnc(N)c12 | 10 | -8.2 | 10 | > 30000 | 0 | > 10000 | 77.3 | – |
| Cc1ccc(NC(=O)c2ccc(C)c(C(F)(F)F)c2)cc1C#Cc1nn(C[C@H](C)CO)c2ncnc(N)c12 | 43 | -11.3 | 61 | > 30000 | 0 | > 10000 | 97.1 | – |
| Cc1nc(Nc2ncc(C(=O)Nc3c(C)cccc3Cl)s2)cc(N2CCN(CCO)CC2)n1.O [DASATINIB] | 112 | – | 5150 | – | – | 7500 | – | inhibition (MDA-MB-231 [12]): Active; Activity (MDA-MB-231 [13]): 92.97%; Activity (MDA-MB-231 [14]): Active; inhibition (MDA-MB-435 [15]): Active; inhibition (MDA-MB-231 [16]): Active; Activity (MDA-MB-231 [17]): 0.34%; inhibition (MDA-MB-231 [18]): Active; Activity [19]: Non-Toxic; Activity (MDA-MB-231 [20]): Active; Activity (MDA-MB-231 [21]): Active; Activity (MDA-MB-231 [22]): 4.24%; Activity (MDA-MB-231 [23]): 2.45%; inhibition (MDA-MB-231 [24]): Active; inhibition (MDA-MB-231 [25]): Active |
